From ChEMBL document CHEMBL3124833, “Achiral pyrazinone-based inhibitors of the hepatitis C virus NS3 protease and drug-resistant variants with elongated substituents directed toward the S2 pocket” (J Med Chem, 2014)
In brackets after ≈: the same amount, converted by molar mass. One block for each molecule: values may come before it.

Columns and labels:
[1] = Inhibition of full-length wild-type HCV NS3 protease; parameters: species or system Hepacivirus hominis
Procedure, shortened: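 Ki was determined in vitro with full-length NS3 protease (genotype 1a construct, expressed and purified by earlier methods) and the central part of NS4A as cofactor.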

[2] = Solubility of the compound in phosphate buffered saline at pH 7.4 after 1 hr by LC-MS/MS analysis; type: physicochemical
Procedure, shortened: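 Solubility was measured in phosphate-buffered saline at pH 7.4 with a final DMSO concentration of 1%.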

[3] = Half life in human liver microsomes at 1 uM by LC-MS/MS analysis; type: ADME
Procedure, shortened: (§1)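 Compounds were incubated with pooled human liver microsomes (0.5 mg/mL) over 0–40 min. In vitro t1/2 and intrinsic clearance (Clint, μL/min/mg) were calculated with previously published models.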

[4] = Intrinsic clearance in human liver microsomes at 1 uM up to 40 mins by LC-MS/MS analysis in presence of NADPH; type: ADME; procedure, shortened: as §1
[5] = Apparent permeability from apical to basolateral side in human Caco2 cells at 10 uM by LC-MS analysis; type: ADME, cell-based; details: Caco-2
Procedure, shortened: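 Apparent permeability coefficients (Papp) were derived from transport rates across Caco-2 cell monolayers. The assay used a modified, more physiological medium because the compounds adsorbed strongly to plasticware.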

NS3 protease [6] = target: NS3 protease (Hepacivirus C, UniProt C1KIQ2, D168V); experiment: Inhibition of full-length HCV NS3 protease D168V mutant; parameters: species or system Hepacivirus hominis
Procedure, shortened: (§2)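 Ki determined in vitro against full-length NS3 protease variants carrying A156T, D168V or R155K substitutions, with the central part of NS4A as cofactor. Enzymes were expressed and purified by previously published methods. The R155K variant (genotype 1a) had the Arg→Lys change introduced at position 155 by PCR.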

NS3 protease [7] = target: NS3 protease (Hepatitis C virus subtype 1b, UniProt Q0ZMF1, A156T); experiment: Inhibition of full-length HCV NS3 protease A156T mutant; parameters: species or system Hepacivirus hominis; procedure, shortened: as §2

Ki [1]: 380 nM
SMILES: CC(C)(C)NC(=O)Nc1nc(Cl)c(-c2ccc(Br)cc2)n(CC(=O)Nc2ccccc2C(=O)NS(=O)(=O)c2ccc(C(F)(F)F)cc2)c1=O

Ki [1]: 560 nM
solubility at 1 h [2]: 22 µM (≈ 16.5 µg/mL)
half-life at 1 µM [3]: 81 min
microsomal CLint at 1 µM [4]: 17 µL/min/mg
Papp A→B at 10 µM [5]: 4 ×10⁻⁶ cm/s
SMILES: CC(C)(C)NC(=O)Nc1nc(Cl)c(COCc2ccccc2)n(CC(=O)Nc2ccccc2C(=O)NS(=O)(=O)c2ccc(C(F)(F)F)cc2)c1=O

Ki [1]: 540 nM
SMILES: CC(C)(C)NC(=O)Nc1nc(Cl)c(Cc2ccc(-c3cccnc3)cc2)n(CC(=O)Nc2ccccc2C(=O)NS(=O)(=O)c2ccc(C(F)(F)F)cc2)c1=O

Ki [1]: 290 nM
SMILES: CC(C)(C)NC(=O)Nc1nc(Cl)c(Cc2cccc3ccccc23)n(CC(=O)Nc2ccccc2C(=O)NS(=O)(=O)c2ccc(C(F)(F)F)cc2)c1=O

Ki [1]: 290 nM
SMILES: CC(C)(C)NC(=O)Nc1nc(Cl)c(Cc2cccc(Br)c2)n(CC(=O)Nc2ccccc2C(=O)NS(=O)(=O)c2ccc(C(F)(F)F)cc2)c1=O

Ki [1]: 700 nM
SMILES: CC(C)(C)NC(=O)Nc1nc(Cl)c(Cc2ccccc2)n(C(C(=O)Nc2ccccc2C(=O)NS(=O)(=O)c2ccc(C(F)(F)F)cc2)c2ccccc2)c1=O (configuration not stated)

Ki [1]: 6200 nM
SMILES: Cc1c(Cl)nc(NC(=O)NC(C)(C)C)c(=O)n1C(C(=O)NC(CC1CCC1)C(=O)C(N)=O)c1ccccc1 (configuration not stated)

Ki [1]: 7100 nM
SMILES: CC(C)(C)NC(=O)Nc1nc(Cl)c(Cc2ccccc2)n(CC(=O)NC(CC2CCC2)C(=O)C(N)=O)c1=O (configuration not stated)

Ki [1]: 250 nM
SMILES: CC(C)(C)NC(=O)Nc1nc(Cl)c(Cc2ccccc2Br)n(CC(=O)Nc2ccccc2C(=O)NS(=O)(=O)c2ccc(C(F)(F)F)cc2)c1=O

SMILES: CC(C)(C)NC(=O)Nc1nc(Cl)c(CCC2CCCCC2)n(CC(=O)Nc2ccccc2C(=O)NS(=O)(=O)c2ccc(C(F)(F)F)cc2)c1=O
Ki [1]: 110 nM
solubility at 1 h [2]: 31 µM (≈ 22.9 µg/mL)
Ki (NS3 protease [6]): 320 nM
half-life at 1 µM [3]: 27 min
Ki (NS3 protease [7]): 170 nM
microsomal CLint at 1 µM [4]: 52 µL/min/mg
Papp A→B at 10 µM [5]: 0.12 ×10⁻⁶ cm/s

Ki [1]: 330 nM
SMILES: CC(C)(C)NC(=O)Nc1nc(Cl)c(Cc2ccc3ccccc3c2)n(CC(=O)Nc2ccccc2C(=O)NS(=O)(=O)c2ccc(C(F)(F)F)cc2)c1=O

Ki [1]: 2100 nM
SMILES: CC(C)(C)NC(=O)Nc1nc(Cl)c(-c2ccccc2-c2cccnc2)n(CC(=O)Nc2ccccc2C(=O)NS(=O)(=O)c2ccc(C(F)(F)F)cc2)c1=O

SMILES: Cc1c(Cl)nc(NC(=O)NC(C)(C)C)c(=O)n1C(C(=O)Nc1ccccc1C(=O)NS(=O)(=O)c1ccc(C(F)(F)F)cc1)c1ccccc1 (racemic)
Ki [1]: 390 nM
solubility at 1 h [2]: 38 µM (≈ 27.3 µg/mL)
Ki (NS3 protease [6]): 1260 nM
half-life at 1 µM [3]: 54 min
Ki (NS3 protease [7]): 930 nM
microsomal CLint at 1 µM [4]: 26 µL/min/mg
Papp A→B at 10 µM [5]: 1.1 ×10⁻⁶ cm/s

Ki [1]: 390 nM
SMILES: CC(C)(C)NC(=O)Nc1nc(Cl)c(-c2cccc(-c3cccnc3)c2)n(CC(=O)Nc2ccccc2C(=O)NS(=O)(=O)c2ccc(C(F)(F)F)cc2)c1=O

Ki [1]: 810 nM
SMILES: CC(C)(C)NC(=O)Nc1nc(Cl)c(Cc2cccc(-c3cccnc3)c2)n(CC(=O)Nc2ccccc2C(=O)NS(=O)(=O)c2ccc(C(F)(F)F)cc2)c1=O

SMILES: COc1ccc2c(O[C@@H]3C[C@H]4C(=O)N[C@]5(C(=O)O)C[C@H]5/C=C\CCCCC[C@H](NC(=O)OC5CCCC5)C(=O)N4C3)cc(-c3csc(NC(C)C)n3)nc2c1 [CILUPREVIR]
Ki [1]: 0.089 nM
Ki (NS3 protease [6]): 200 nM
Ki (NS3 protease [7]): 120 nM

Ki [1]: 1900 nM
SMILES: CC(C)(C)NC(=O)Nc1nc(Cl)cn(CC(=O)Nc2ccccc2C(=O)NS(=O)(=O)c2ccc(C(F)(F)F)cc2)c1=O

Ki [1]: 660 nM
SMILES: CC(C)(C)NC(=O)Nc1nc(Cl)c(Cc2ccccc2)n(CC(=O)Nc2ccccc2C(=O)NS(=O)(=O)c2ccc(C(F)(F)F)cc2)c1=O

Ki [1]: 440 nM
SMILES: CC(C)(C)NC(=O)Nc1nc(Cl)c(Cc2ccc(Br)cc2)n(CC(=O)Nc2ccccc2C(=O)NS(=O)(=O)c2ccc(C(F)(F)F)cc2)c1=O

Ki [1]: 1100 nM
SMILES: CC(C)(C)NC(=O)Nc1nc(Cl)c(Cc2ccccc2-c2cccnc2)n(CC(=O)Nc2ccccc2C(=O)NS(=O)(=O)c2ccc(C(F)(F)F)cc2)c1=O

Ki [1]: 140 nM
SMILES: CC(C)(C)NC(=O)Nc1nc(Cl)c(CCCc2ccccc2)n(CC(=O)Nc2ccccc2C(=O)NS(=O)(=O)c2ccc(C(F)(F)F)cc2)c1=O

SMILES: CCC[C@H](NC(=O)[C@@H]1[C@H]2CCC[C@H]2CN1C(=O)[C@@H](NC(=O)[C@@H](NC(=O)c1cnccn1)C1CCCCC1)C(C)(C)C)C(=O)C(=O)NC1CC1 [TELAPREVIR]
Ki [1]: 15 nM
Ki (NS3 protease [6]): 3.9 nM
Ki (NS3 protease [7]): 6100 nM

Ki [1]: 160 nM
solubility at 1 h [2]: 21 µM (≈ 14.7 µg/mL)
half-life at 1 µM [3]: 42 min
microsomal CLint at 1 µM [4]: 33 µL/min/mg
Papp A→B at 10 µM [5]: 0.04 ×10⁻⁶ cm/s
SMILES: CCCCCc1c(Cl)nc(NC(=O)NC(C)(C)C)c(=O)n1CC(=O)Nc1ccccc1C(=O)NS(=O)(=O)c1ccc(C(F)(F)F)cc1

Ki [1]: 600 nM
SMILES: CC(C)(C)NC(=O)Nc1nc(Cl)c(-c2cccc(Br)c2)n(CC(=O)Nc2ccccc2C(=O)NS(=O)(=O)c2ccc(C(F)(F)F)cc2)c1=O

SMILES: CC(C)(C)NC(=O)Nc1nc(Cl)c(-c2ccc(-c3cccnc3)cc2)n(CC(=O)Nc2ccccc2C(=O)NS(=O)(=O)c2ccc(C(F)(F)F)cc2)c1=O
Ki [1]: 440 nM
solubility at 1 h [2]: 53 µM (≈ 41.5 µg/mL)
Ki (NS3 protease [6]): 1520 nM
half-life at 1 µM [3]: 82 min
Ki (NS3 protease [7]): 740 nM
microsomal CLint at 1 µM [4]: 17 µL/min/mg
Papp A→B at 10 µM [5]: 7 ×10⁻⁶ cm/s

Ki [1]: 120 nM
solubility at 1 h [2]: 23 µM (≈ 16.9 µg/mL)
half-life at 1 µM [3]: > 100 min
microsomal CLint at 1 µM [4]: < 13 µL/min/mg
Papp A→B at 10 µM [5]: 0.3 ×10⁻⁶ cm/s
SMILES: CC(C)(C)NC(=O)Nc1nc(Cl)c(CCc2ccccc2)n(CC(=O)Nc2ccccc2C(=O)NS(=O)(=O)c2ccc(C(F)(F)F)cc2)c1=O

Ki [1]: 3800 nM
SMILES: Cc1c(Cl)nc(NC(=O)OC(C)(C)C)c(=O)n1C(C(=O)Nc1ccccc1C(=O)NS(=O)(=O)c1ccc(C(F)(F)F)cc1)c1ccccc1 (configuration not stated)

Ki [1]: 400 nM
SMILES: CC(C)(C)NC(=O)Nc1nc(Cl)c(-c2ccccc2Br)n(CC(=O)Nc2ccccc2C(=O)NS(=O)(=O)c2ccc(C(F)(F)F)cc2)c1=O
